Assay outcomes from PubChem.
This is a sample that favours compounds with a hit; in the whole collection about 1.8% have one here.
Scp-1 inhibitor = inhibitors of human Scp-1 phosphatase; Q9GZU7; Recombinant Scp1, phosphopeptide, malachite green phosphate absorbance; inhibition, % at 20 µM; 0.88% of 340,000 active; AID 493091;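 active = inhibition above about 50% at 20 µM, limit read from the data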;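 note: plate controls were DMSO wells with enzyme for no effect and wells lacking enzyme for full effect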
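Test system – truncated SCP-1 phosphatase (76-261aa) · Reagent – Phosphorylated 17-residue peptide substrate · Incubation – 45 min room-temperature reaction, 5 min colour, 30 min stabiliser · Detection – colorimetric phosphate reagent with accelerator and stabiliser, absorbance at 630 nm · Measure – % inhibition at 20 µM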
STEP inh = blocks human striatal-enriched tyrosine phosphatase | P54829 | recombinant STEP, OMFP fluorogenic substrate, fluorescence | inhibition, % at 20 µM | 0.25% of 360,000 active | AID 588621;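 active = inhibition at 20 µM, scaled per plate between control wells, above about 37%, limit read from the data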;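 note: 0% = DMSO with enzyme and substrate and 100% = substrate only without enzyme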
Target sequence (P54829 whole entry, looked up): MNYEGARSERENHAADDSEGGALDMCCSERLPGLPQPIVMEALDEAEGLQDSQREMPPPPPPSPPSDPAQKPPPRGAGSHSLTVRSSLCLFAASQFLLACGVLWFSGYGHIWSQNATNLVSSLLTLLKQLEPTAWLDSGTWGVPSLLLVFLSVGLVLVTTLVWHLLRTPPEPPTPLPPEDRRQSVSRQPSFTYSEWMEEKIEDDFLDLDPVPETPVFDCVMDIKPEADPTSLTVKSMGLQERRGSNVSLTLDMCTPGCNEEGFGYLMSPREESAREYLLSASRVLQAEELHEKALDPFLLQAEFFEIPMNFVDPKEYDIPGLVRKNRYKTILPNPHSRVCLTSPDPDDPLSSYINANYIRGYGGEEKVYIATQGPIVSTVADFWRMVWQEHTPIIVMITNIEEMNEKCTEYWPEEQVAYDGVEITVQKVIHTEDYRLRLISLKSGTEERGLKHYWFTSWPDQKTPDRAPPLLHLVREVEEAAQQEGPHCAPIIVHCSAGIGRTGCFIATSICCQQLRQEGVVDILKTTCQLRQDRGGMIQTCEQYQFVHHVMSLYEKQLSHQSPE
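System: isolated STEP enzyme; schedule: 20 min enzyme reaction at room temperature, protected from light; medium: Bis-Tris buffer pH 6.0, 2.5 mM DTT, 0.005% Tween 20; signal: fluorescence, 480/540 nm; dosing: single compound dose of 20 µM, 1% DMSO final; also added: OMFP substrate, 25 µM final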
SUMO1 PPI mod = modulators of human SUMO1-mediated protein-protein interactions. P63165. 0.33% of 360,000 active. SUMO1 binding to a labelled peptide, TR-FRET, 1 h. inhibition, % at 20 µM; in the data active = inhibition above about 37%
DNMT1 inh = DNMT1 (human) enzyme inhibition; DNMT1 molecular beacon, Hinp1I cleavage, fluorescence; inhibition (reported as % activation of signal), % at 10 µM; 0.83% of 360,000 active; AID 588458; in the data active = inhibition above about 50%
HKDC1 inhibitor = blocks human hexokinase HKDC1 activity; Q2TB90; recombinant HKDC1, G6PDH/diaphorase resazurin coupled fluorescence; inhibition, % at 20 µM; 0.16% of 340,000 active; AID 493160;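 active = inhibition above about 35% when tested at 20 µM, limit read from the data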;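 note: plate controls were DMSO wells with enzyme for no effect and DMSO wells lacking enzyme for full effect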
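Test system: recombinant HKDC1 (HK5) hexokinase enzyme, produced in-house / Doses: 20 µM test compound, 1% DMSO / Timing: 90 min, room temperature / Detection: G6PDH/diaphorase-coupled fluorescence, 1 mM NADP, 100 µM resazurin, 525/613 nm / Control set: DMSO wells with and without enzyme mix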
LMPTP block = LMPTP (human) inhibition | P24666 | recombinant LMPTP-A, OMFP fluorogenic substrate, fluorescence intensity | inhibition, % at 20 µM | 0.22% of 360,000 active | AID 651560;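 active = compounds that cut the enzyme signal by at least half of the control window in the single-dose screen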;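 note: plate controls were DMSO wells with enzyme plus substrate for no effect and substrate without enzyme for full effect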
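Material: LMPTP-A; amount: 0.625 nM enzyme; doses: single 20 µM dose; times: reaction 50 min, room temperature, dark; technique: fluorescence intensity of OMFP turnover product; benchmarks: no-enzyme and uninhibited controls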
The depositor's hits bear a star; nt = no result given.

SMILES	Scp-1 inhibitor	STEP inh	SUMO1 PPI mod	DNMT1 inh	HKDC1 inhibitor	LMPTP block
O=C1/C(=C/c2cccs2)SC(=S)N1NS(=O)(=O)c1ccccc1	-4	3	-12	2	12	0
O=C(NNC(=O)c1ccccc1-c1ccccc1C(=O)O)c1ccccc1	-4	4	0	3	-11	0
CC(=O)c1cccc(NC(=O)c2cccc(N3C(=O)c4ccccc4C3=O)c2)c1	49	6	61*	0	14	3
COc1cccc(N2CCN(C(=O)c3cc(-c4ccccc4)nc4c3cnn4C(C)C)CC2)c1	2	6	1	-11	5	4
Cc1c(Br)cccc1NC(=O)C1(C)CCN1C(C)C (centres undefined)	nt	-2	6	24	nt	1
CC(=Cc1ccccc1)C=C1SC(=S)N(CCCC(=O)Nc2ccc(C(=O)O)cc2)C1=O	nt	-1	-2	10	nt	61*
COc1cccc(/C=N/Nc2ccc([N+](=O)[O-])cn2)c1O	-15	0	-16	3	36*	-1
CCCC#Cc1ccc2c(c1)O[C@H](CN(C)C(=O)CC1CC1)[C@H](C)CN([C@@H](C)CO)S2(=O)=O	nt	0	8	4	nt	0
CCOC(=O)COc1nc(C)c(Br)c(OC)n1	1	-3	61*	2	-5	-1
COc1cccc(-n2c(SCc3cc(=O)oc4cc(O)c(O)cc34)nc3ccccc3c2=O)c1	32	12	2	31	17	52*
O=C(COC(=O)CCC(=O)c1ccc(F)cc1)Nc1ccc2[nH]c(=O)[nH]c2c1	-3	-1	39*	0	4	0
Oc1ccccc1/C=N/[n+]1ccccc1	103*	-1	-4	-2	0	-2
COc1ccc(Br)cc1C(=O)N/N=C/c1ccc2c(c1)n(C)c(=O)n2C	-5	-3	0	-2	-12	0
CC1(C(=O)NS(=O)(=O)c2cccc(F)c2)CCN1C(=O)Cc1cccs1 (centres undefined)	nt	2	0	-1	nt	-2
CC(=O)OCC1=C(C(=O)O)N2C(=O)[C@@H](NC(=O)Cc3ccccc3)[C@H]2SC1	33	0	3	-2	3	0
COc1ccc(C(=O)Nc2nc3cc4c(cc3s2)OCO4)c(OC)c1	-17	-1	60*	-19	3	1
O=C(CNC(=O)Cc1ccccc1)NCC(=O)N1CCCCC1	-8	0	2	0	-2	-2
CN(C)c1ccc(/C=C2/SC(=O)N(CCN=C3NS(=O)(=O)c4ccccc43)C2=O)cc1	-3	-1	41*	-26	17	1
CCCCCCNC(=O)N[C@@H](C(=O)NCCC[C@H]1CN2C(=NC[C@@H]2Cc2ccccc2)N1CCc1cccc(OC)c1)C(C)C	92*	nt	nt	nt	5	nt
COc1ccc(Cc2nnc(SC)[nH]c2=O)cc1OC	-5	1	42*	1	4	-1
CCN1C(=O)C(NC(C)=O)c2cc(OC)ccc21 (centres undefined)	-4	1	-1	0	-9	-2
CCC(=O)c1ccc(OCC(=O)Nc2nc(-c3cccnc3)cs2)cc1	39	12	46*	41	9	4
COC(=O)[C@@]12C[C@@H](CC(=O)NCC3CCCCC3)C(=O)N(Cc3ccccc3)C1=CCC(C)(C)C2	nt	nt	6	nt	nt	2
Cc1cc(C)c(S(=O)(=O)c2ccccc2)c(OC(=O)c2c(Cl)cc(Cl)cc2Cl)n1	-12	2	42*	-7	-9	3
Nc1ccc2ncccc2c1N	-4	0	45*	-6	6	8
O=C1N=c2ccccc2=C1c1sc(Nc2cccc(O)c2)nc1O	20	12	-1	-4	4	16
Nc1c(S(=O)(=O)O)cc(NC(=O)c2ccccc2)c2c1C(=O)c1ccccc1C2=O	71*	33	69*	39	26	16
O=C1N=c2ccccc2=C1c1sc(Nc2ccc(O)cc2)nc1O	80*	42*	4	-1	28	76*
